Measurements as given in ChEMBL document CHEMBL3232844, “Synthesis and structure activity relationships of schweinfurthin indoles” (2014).

How the values were obtained:
Assay type in all cases: functional
SK-MEL-28 = assay: Cytotoxicity against human SK-MEL-28 cells; conditions: for CC50: read-out: pLC50 (the source's name) (converted); for TGI: read-out: pTGI (converted)
Procedure, shortened: (§1)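 Tested in a 60-cell-line human tumor panel screen; the read-out is growth inhibition, reported as GI50 for each cell line.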

RPMI-8226 = assay: Cytotoxicity against human RPMI8226 cells; conditions: for CC50: read-out: pLC50 (the source's name) (converted); for TGI: read-out: pTGI (converted); procedure, shortened: as §1
SW-620 = assay: Cytotoxicity against human SW620 cells; conditions: for CC50: read-out: pLC50 (the source's name) (converted); for TGI: read-out: pTGI (converted)
Procedure, shortened: (§2)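 Cell line run as part of the 60-cell-line screening panel; growth inhibition was reported as a GI50 for each line.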

Malme-3M = assay: Cytotoxicity against human MALME-3M cells; conditions: for CC50: read-out: pLC50 (the source's name) (converted); for TGI: read-out: pTGI (converted); procedure, shortened: as §1
[1] = Cytotoxicity against human HCT15 cells; conditions: for GI50: HCT-15; for CC50: HCT-15, read-out: pLC50 (the source's name) (converted); for TGI: HCT-15, read-out: pTGI (converted); procedure, shortened: as §1
LOX IMVI = assay: Cytotoxicity against human LOXIMVI cells; conditions: for CC50: read-out: pLC50 (the source's name) (converted); for TGI: read-out: pTGI (converted); procedure, shortened: as §1
[2] = Cytotoxicity against human OVCAR4 cells; conditions: for GI50: OVCAR-4; for CC50: OVCAR-4, read-out: pLC50 (the source's name) (converted); for TGI: OVCAR-4, read-out: pTGI (converted); procedure, shortened: as §1
A549 = assay: Cytotoxicity against human A549 cells; conditions: for TGI: read-out: pTGI (converted); for CC50: read-out: pLC50 (the source's name) (converted); procedure, shortened: as §1
NCI-H522 = assay: Cytotoxicity against human NCI-H522 cells; conditions: for CC50: read-out: pLC50 (the source's name) (converted); for TGI: read-out: pTGI (converted); procedure, shortened: as §1
CAKI-1 = assay: Cytotoxicity against human Caki1 cells; conditions: for TGI: read-out: pTGI (converted); procedure, shortened: as §1
HOP-62 = assay: Cytotoxicity against human HOP62 cells; conditions: for CC50: read-out: pLC50 (the source's name) (converted); for TGI: read-out: pTGI (converted); procedure, shortened: as §1
IGROV-1 = assay: Cytotoxicity against human IGROV1 cells; conditions: for CC50: read-out: pLC50 (the source's name) (converted); for TGI: read-out: pTGI (converted); procedure, shortened: as §1
HCT-116 = assay: Cytotoxicity against human HCT116 cells; conditions: for CC50: read-out: pLC50 (the source's name) (converted); for TGI: read-out: pTGI (converted); procedure, shortened: as §1
TK-10 = assay: Cytotoxicity against human TK10 cells; conditions: for TGI: read-out: pTGI (converted); procedure, shortened: as §2
COLO 205 = assay: Cytotoxicity against human COLO205 cells; conditions: for CC50: read-out: pLC50 (the source's name) (converted); for TGI: read-out: pTGI (converted); procedure, shortened: as §1
HOP-92 = assay: Cytotoxicity against human HOP92 cells; conditions: for CC50: read-out: pLC50 (the source's name) (converted); for TGI: read-out: pTGI (converted); procedure, shortened: as §1
[3] = Cytotoxicity against human Hs578T cells; conditions: Hs-578T; for TGI: read-out: pTGI (converted); procedure, shortened: as §1

SMILES: COc1cc(/C=C/c2cc(O)c3cc[nH]c3c2)cc2c1O[C@]1(C)CC[C@@H](O)C(C)(C)[C@H]1C2
- GI50 (SK-MEL-28): 1480 nM
- CC50 (SK-MEL-28): > 100000 nM
- TGI (SK-MEL-28): > 100000 nM
- GI50 (RPMI-8226): 316 nM
- CC50 (RPMI-8226): > 100000 nM
- TGI (RPMI-8226): 2510 nM
- GI50 (SW-620): 1260 nM
- CC50 (SW-620): 8130 nM
- TGI (SW-620): 3160 nM
- GI50 (Malme-3M): 1740 nM
- CC50 (Malme-3M): 52500 nM
- TGI (Malme-3M): 10700 nM
- GI50 [1]: 324 nM
- CC50 [1]: > 100000 nM
- TGI [1]: 33900 nM
- GI50 (LOX IMVI): 363 nM
- CC50 (LOX IMVI): 4570 nM
- TGI (LOX IMVI): 1320 nM
- GI50 [2]: 3310 nM
- CC50 [2]: > 100000 nM
- TGI [2]: 34700 nM
- GI50 (A549): 1480 nM
- TGI (A549): 3720 nM
- GI50 (NCI-H522): 1290 nM
- CC50 (NCI-H522): 41700 nM
- TGI (NCI-H522): 8320 nM
- GI50 (CAKI-1): 741 nM
- LC50 (CAKI-1): 20900 nM
- TGI (CAKI-1): 2290 nM
- GI50 (HOP-62): 1910 nM
- CC50 (HOP-62): > 100000 nM
- TGI (HOP-62): 8130 nM
- GI50 (IGROV-1): 2290 nM
- CC50 (IGROV-1): 60300 nM
- TGI (IGROV-1): 10200 nM
- GI50 (HCT-116): 912 nM
- CC50 (HCT-116): 6030 nM
- TGI (HCT-116): 2450 nM
- GI50 (TK-10): 5620 nM
- LC50 (TK-10): > 100000 nM
- TGI (TK-10): 49000 nM
- GI50 (COLO 205): 1260 nM
- CC50 (COLO 205): 11500 nM
- TGI (COLO 205): 3390 nM
- GI50 (HOP-92): 1230 nM
- CC50 (HOP-92): > 100000 nM
- TGI (HOP-92): 19100 nM
- GI50 [3]: 251 nM
- LC50 [3]: > 100000 nM
- TGI [3]: 871 nM

SMILES: COc1cc(/C=C/c2cc(OC)c3c(C/C=C(\C)CCC=C(C)C)c[nH]c3c2)cc2c1O[C@]1(C)CC[C@@H](O)C(C)(C)[C@H]1C2
- GI50 (SK-MEL-28): 1050 nM
- CC50 (SK-MEL-28): 8320 nM
- TGI (SK-MEL-28): 2950 nM
- GI50 (RPMI-8226): 126 nM
- CC50 (RPMI-8226): > 100000 nM
- TGI (RPMI-8226): 617 nM
- GI50 (SW-620): 1170 nM
- CC50 (SW-620): 5890 nM
- TGI (SW-620): 2630 nM
- GI50 (Malme-3M): 1820 nM
- CC50 (Malme-3M): 77600 nM
- TGI (Malme-3M): 19500 nM
- GI50 [1]: 1820 nM
- CC50 [1]: 66100 nM
- TGI [1]: 11500 nM
- GI50 (LOX IMVI): 1000 nM
- CC50 (LOX IMVI): 7590 nM
- TGI (LOX IMVI): 2750 nM
- GI50 [2]: 2570 nM
- CC50 [2]: > 100000 nM
- TGI [2]: 70800 nM
- GI50 (A549): 1660 nM
- CC50 (A549): > 100000 nM
- TGI (A549): 36300 nM
- GI50 (NCI-H522): 1550 nM
- CC50 (NCI-H522): 8510 nM
- TGI (NCI-H522): 3630 nM
- GI50 (CAKI-1): 603 nM
- LC50 (CAKI-1): > 100000 nM
- TGI (CAKI-1): 3890 nM
- GI50 (HOP-62): 1070 nM
- CC50 (HOP-62): 22400 nM
- TGI (HOP-62): 4790 nM
- GI50 (IGROV-1): 3800 nM
- CC50 (IGROV-1): 91200 nM
- TGI (IGROV-1): 24000 nM
- GI50 (HCT-116): 933 nM
- CC50 (HCT-116): 43700 nM
- TGI (HCT-116): 12900 nM
- GI50 (TK-10): 4270 nM
- LC50 (TK-10): > 100000 nM
- TGI (TK-10): 46800 nM
- GI50 (COLO 205): 1020 nM
- CC50 (COLO 205): 6030 nM
- TGI (COLO 205): 2450 nM
- GI50 (HOP-92): 302 nM
- CC50 (HOP-92): > 100000 nM
- TGI (HOP-92): 16600 nM
- GI50 [3]: 219 nM
- LC50 [3]: > 100000 nM
- TGI [3]: 1660 nM

SMILES: COc1cc(/C=C/c2cc(OC)c3cc[nH]c3c2)cc2c1O[C@]1(C)CC[C@@H](O)C(C)(C)[C@H]1C2
- GI50 (SK-MEL-28): 209 nM
- TGI (SK-MEL-28): 776 nM
- GI50 (RPMI-8226): 28.2 nM
- CC50 (RPMI-8226): > 100000 nM
- TGI (RPMI-8226): 85.1 nM
- GI50 (SW-620): 309 nM
- CC50 (SW-620): 5500 nM
- TGI (SW-620): 1350 nM
- GI50 (Malme-3M): 575 nM
- CC50 (Malme-3M): > 100000 nM
- TGI (Malme-3M): 4900 nM
- GI50 [1]: 398 nM
- CC50 [1]: > 100000 nM
- TGI [1]: 7940 nM
- GI50 (LOX IMVI): 389 nM
- CC50 (LOX IMVI): 4470 nM
- TGI (LOX IMVI): 1480 nM
- GI50 [2]: 871 nM
- CC50 [2]: > 100000 nM
- TGI [2]: 26900 nM
- GI50 (A549): 871 nM
- CC50 (A549): > 100000 nM
- TGI (A549): 17800 nM
- GI50 (NCI-H522): 708 nM
- CC50 (NCI-H522): > 100000 nM
- TGI (NCI-H522): 2880 nM
- GI50 (CAKI-1): 79.4 nM
- LC50 (CAKI-1): 851 nM
- TGI (CAKI-1): 269 nM
- GI50 (HOP-62): 501 nM
- CC50 (HOP-62): 9550 nM
- TGI (HOP-62): 2400 nM
- GI50 (IGROV-1): 977 nM
- CC50 (IGROV-1): > 100000 nM
- TGI (IGROV-1): 13500 nM
- GI50 (HCT-116): 537 nM
- CC50 (HCT-116): 6030 nM
- TGI (HCT-116): 2040 nM
- GI50 (TK-10): 1550 nM
- LC50 (TK-10): > 100000 nM
- TGI (TK-10): 11000 nM
- GI50 (COLO 205): 219 nM
- CC50 (COLO 205): 891 nM
- TGI (COLO 205): 447 nM
- GI50 [3]: 51.3 nM
- LC50 [3]: > 100000 nM
- TGI [3]: 776 nM
